# Activity calls are given as the source filed them. The rule behind the calls is not given here.
# Columns and labels:
# A549 [1] = experiment: Antiproliferative activity against human A549 cells assessed as reduction in cell viability after 72 hrs by MTT assay; type: functional, cell-based; conditions: A549, 72 h
# A549 [2] = experiment: Cytotoxicity against human A549 cells assessed as change in cell morphology incubated for 48 hrs; type: functional, cell-based
# A549 [3] = experiment: Induction of cell cycle arrest in human A549 cells assessed as accumulation at G2/M phase at 2.5 uM incubated for 24 hrs by Muse cell analyzer based flow cytometry (reference value: 22.3 to 24%); type: functional
# A549 [4] = experiment: Induction of cell cycle arrest in human A549 cells assessed as increase in accumulation at G2/M phase incubated for 24 hrs by Muse cell analyzer based flow cytometry; type: functional
# A549 [5] = experiment: Induction of cell cycle arrest in human A549 cells assessed as accumulation at G0/G1 phase at 2.5 uM incubated for 24 hrs by Muse cell analyzer based flow cytometry (reference value: 63.9%); type: functional
# A549 [6] = experiment: Induction of cell cycle arrest in human A549 cells assessed as accumulation at G2/M phase at 5 uM incubated for 24 hrs by Muse cell analyzer based flow cytometry (reference value: 22.3 to 24%); type: functional
# A549 [7] = experiment: Induction of cell cycle arrest in human A549 cells assessed as accumulation at S phase at 5 uM incubated for 24 hrs by Muse cell analyzer based flow cytometry (reference value: 8%); type: functional
# A549 [8] = experiment: Induction of cell cycle arrest in human A549 cells assessed as accumulation at G0/G1 phase at 5 uM incubated for 24 hrs by Muse cell analyzer based flow cytometry (reference value: 63.9%); type: functional
# A549 [9] = experiment: Induction of cell cycle arrest in human A549 cells assessed as accumulation at S phase at 2.5 uM incubated for 24 hrs by Muse cell analyzer based flow cytometry (reference value: 8%); type: functional
# Tubulin (Sus scrofa) [10] = target: T1, Tubulin (Sus scrofa) (UniProt P02554+P02550); experiment: Inhibition of porcine brain tubulin polymerization at 10 uM
# T1 sequence (P02550 whole entry, looked up): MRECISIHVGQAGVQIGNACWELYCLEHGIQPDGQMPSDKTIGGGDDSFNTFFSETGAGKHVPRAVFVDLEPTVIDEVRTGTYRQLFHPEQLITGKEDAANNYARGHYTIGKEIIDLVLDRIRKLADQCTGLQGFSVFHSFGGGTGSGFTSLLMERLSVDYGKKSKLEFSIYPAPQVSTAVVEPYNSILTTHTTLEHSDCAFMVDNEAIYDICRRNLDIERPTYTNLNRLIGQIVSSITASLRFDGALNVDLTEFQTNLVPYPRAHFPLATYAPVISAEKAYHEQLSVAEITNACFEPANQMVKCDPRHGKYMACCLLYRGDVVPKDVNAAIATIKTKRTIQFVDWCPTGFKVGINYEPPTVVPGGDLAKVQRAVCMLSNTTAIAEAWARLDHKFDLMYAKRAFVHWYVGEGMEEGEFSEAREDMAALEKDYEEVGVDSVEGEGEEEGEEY
# T1 sequence (P02554 whole entry, looked up): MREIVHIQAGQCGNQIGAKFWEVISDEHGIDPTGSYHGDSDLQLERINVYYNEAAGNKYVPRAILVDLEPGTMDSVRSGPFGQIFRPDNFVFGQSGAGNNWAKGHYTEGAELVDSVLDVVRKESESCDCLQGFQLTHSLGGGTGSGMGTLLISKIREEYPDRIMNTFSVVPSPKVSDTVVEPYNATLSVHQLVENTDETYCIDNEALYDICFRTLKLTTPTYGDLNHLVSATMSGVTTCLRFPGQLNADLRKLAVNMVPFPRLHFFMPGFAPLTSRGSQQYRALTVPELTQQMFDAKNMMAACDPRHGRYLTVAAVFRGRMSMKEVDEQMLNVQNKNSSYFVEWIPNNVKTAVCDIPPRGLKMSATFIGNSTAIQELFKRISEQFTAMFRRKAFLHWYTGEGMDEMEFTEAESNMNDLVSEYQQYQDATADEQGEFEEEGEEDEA
# [11] = Drug uptake in cytoplasm of human A549 cells at 250 uM incubated for 3 hrs by Hoechst 33342 staining based confocal laser microscopic method; type: ADME, subcellular; conditions: a549, 3 h
# Summary of the method: (§1)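 Live A549 cells were incubated for 3 h with the FITC-linked conjugate at 250 μM, then stained with Hoechst 33342 nuclear dye at 0.1 for 5 min. Live-cell confocal laser microscopy located the green signal in the cytoplasm or nucleus.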
# [12] = Drug uptake in nucleus of human A549 cells at 250 uM incubated for 3 hrs by Hoechst 33342 staining based confocal laser microscopic method; type: ADME, subcellular; conditions: a549, 3 h; summary of the method: as §1
# A549 [13] = experiment: Induction of cell cycle arrest in human A549 cells assessed as accumulation at G2/M phase at 200 uM incubated for 24 hrs by Muse cell analyzer based flow cytometry (reference value: 16.2%); type: functional
# Tubulin (Sus scrofa) [14] = target: T1, Tubulin (Sus scrofa); experiment: Induction of porcine brain tubulin polymerization at 10 uM
structure (smiles),measurement,setting,value
O=C(OCCOCCOCCO)c1ccc(-c2c(-c3ccccc3)[nH]c3ccccc23)cc1,IC50,A549 [1],10.2 µM
same,Activity,A549 [2],Active
COC(=O)c1ccc(-c2c(-c3ccccc3)c3ccccc3n2CCOCCOCCO)cc1,IC50,A549 [1],41.3 µM
COC(=O)c1ccc(-c2c(-c3ccccc3)n(CCOCCOCCO)c3ccccc23)cc1,IC50,A549 [1],30.8 µM
COC(=O)c1ccc(-c2c(-c3ccccc3)[nH]c3ccccc23)cc1,Activity,A549 [3],41.4 - 42.8%
same,Activity,A549 [4],Dose-dependent effect
same,Activity,A549 [5],40.9%
same,Activity,A549 [6],70 - 71%
same,Activity,A549 [7],7.5%
same,Activity,A549 [8],10.2%
same,Activity,A549 [9],9.5%
same,inhibition,Tubulin (Sus scrofa) [10],Active
O=C(OCCOCCOCCO)c1ccc(-c2[nH]c3ccccc3c2-c2ccccc2)cc1,IC50,A549 [1],29.5 µM
O=C(OCCOCCOCCOCCOCCOCCNC(=S)Nc1ccc(-c2c3ccc(=O)cc-3oc3cc(O)ccc23)c(C(=O)O)c1)c1ccc(-c2c(-c3ccccc3)[nH]c3ccccc23)cc1,Drug uptake,[11],Active
same,IC50,A549 [1],238 µM
same,Drug uptake,[12],Not Active
same,Activity,A549 [13],53.3%
CC(=O)O[C@H]1C(=O)[C@@]2(C)[C@H]([C@H](OC(=O)c3ccccc3)[C@]3(O)C[C@H](OC(=O)[C@H](O)[C@@H](NC(=O)c4ccccc4)c4ccccc4)C(C)=C1C3(C)C)[C@]1(OC(C)=O)CO[C@@H]1C[C@@H]2O,Activity,Tubulin (Sus scrofa) [14],Active

# — ChEMBL document CHEMBL4342424, “A synthetic 2,3-diarylindole induces microtubule destabilization and G2/M cell cycle arrest in lung cancer cells” (Bioorg Med Chem Lett, 2020)
